Screening results (PubChem)
Sampled rows, rich in hits. Any-hit rate of the full collection: about 2%.
M5 ag – human M5 muscarinic receptor agonists, primary screen, CHO-K1 cells, Fluo-8 calcium fluorescence. CHO-K1 hM5 cells; 0% DMSO wells, 100% maximal acetylcholine response. activation, % at 3 µM. actives 0.19% (n = 360,000). Muscarinic acetylcholine receptor M5 (Homo sapiens), P08912. AID 624037, 2012;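 active = activation above the run's mean over test compounds plus 3 SD, cut at about 23% in these data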;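 note: signal is peak over basal fluorescence ratio across the kinetic read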
CHRM1 PAM – human M1 muscarinic receptor positive allosteric modulators, primary screen, CHO-K1 cells, Fluo-8 calcium fluorescence, 1536-well | CHO-K1 hM1, ACh EC20; 0% = ACh EC20, 100% = maximal ACh | AID 588819, 2011 | actives 0.088% (n = 360,000) | Muscarinic acetylcholine receptor M1 (Homo sapiens), P11229 | activation, % at 3 µM; in the data active = activation above about 19%, passing the limit was not always enough
Target sequence (P11229 whole entry, looked up): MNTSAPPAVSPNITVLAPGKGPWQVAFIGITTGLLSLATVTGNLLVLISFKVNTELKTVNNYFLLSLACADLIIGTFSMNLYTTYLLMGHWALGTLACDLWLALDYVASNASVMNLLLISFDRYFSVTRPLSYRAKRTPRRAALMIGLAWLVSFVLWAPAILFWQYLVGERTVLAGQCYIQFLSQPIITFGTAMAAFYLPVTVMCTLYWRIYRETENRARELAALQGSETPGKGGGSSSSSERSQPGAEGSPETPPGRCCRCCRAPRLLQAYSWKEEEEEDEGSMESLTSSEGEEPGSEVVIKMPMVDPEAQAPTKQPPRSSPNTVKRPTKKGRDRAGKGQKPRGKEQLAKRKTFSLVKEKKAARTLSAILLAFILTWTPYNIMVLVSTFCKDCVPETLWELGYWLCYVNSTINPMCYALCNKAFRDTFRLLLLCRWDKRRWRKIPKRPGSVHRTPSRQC
M5 antag – human M5 muscarinic receptor antagonists, primary screen, CHO cells, Fluo-8 calcium fluorescence. Muscarinic acetylcholine receptor M5 (Homo sapiens), P08912. CHO-hM5 cells, ACh EC80. inhibition, % at 3 µM. actives 0.59% (n = 360,000). AID 624040, 2012;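 active = inhibition above a per-plate cutoff, the mean of that plate's test compounds plus 3 SD, cut at about 27% in these data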
CHRM1 antagonist – human M1 muscarinic receptor antagonists, primary screen, CHO-K1 cells, Fluo-8 calcium fluorescence, 1536-well. Muscarinic acetylcholine receptor M1 (Homo sapiens), P11229. CHO-K1 hM1, ACh EC80 antagonist. inhibition, % at 3 µM. actives 1.3% (n = 360,000). AID 588852, 2011;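 active = percent inhibition above its own plate's cutoff, namely the mean of that plate's compound wells plus 3 SD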;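 note: peak over basal fluorescence ratio during 140 s after agonist addition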
CHRM1 agonist – human M1 muscarinic receptor agonists, primary screen, Fluo-8 calcium fluorescence, CHO-K1 cells, HTS | Muscarinic acetylcholine receptor M1 (Homo sapiens), P11229 | CHO-K1 hM1, agonist mode; 0% DMSO, 100% acetylcholine EC100 | activation, % at 3 µM | actives 0.33% (n = 360,000) | AID 588814, 2011;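 active = activation above the run's mean compound activation plus 3 SD, cut at about 16% in these data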;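 note: peak over basal fluorescence ratio within a 140 s kinetic read after compound addition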
M5 PAM – human M5 muscarinic receptor positive allosteric modulators, primary screen, CHO-K1 cells, Fluo-8 calcium fluorescence; CHO-K1 hM5, ACh EC20 PAM; 0% = ACh EC20, 100% = ACh EC100; activation, % at 3 µM; actives 0.3% (n = 360,000); AID 624038, 2012;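 active = activation above the run cutoff, the mean activation of all test compounds plus 3 SD, cut at about 18% in these data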
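Assay system: CHO-K1 hM5 cells / Incubation: Fluo-8 loading 80 min at 37 °C plus 30 min room temperature / Technique: Fluo-8 calcium dye fluorescence, kinetic read / Repeats: single replicate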
Of the large screens only hits and unclear results are named; the others gave an inactive call.

OC1c2c(F)cccc2N=C2CCCCCN21 (stereo not given)	none
COCCCn1cc(CN2CC(N3CCN(Cc4ccccc4F)CC3)CS2(=O)=O)nn1 (stereo not given)	none (no result: CHRM1 PAM, CHRM1 antagonist, CHRM1 agonist)
CCN(CC)CCn1c2c(c(SCC(=O)Nc3ccc(C(C)C)cc3)nc1=O)CCCC2	none
O=C(Nc1ccc(Cl)cc1)N1CCN(c2ccc3nnc(-c4ccc(F)cc4)n3n2)CC1	CHRM1 antagonist 42
CCN(c1cccc(C(F)(F)F)c1)S(=O)(=O)c1ccc2c(c1)CCN2C(=O)C1CC1	CHRM1 antagonist 33
CN(C)c1ccc(NC(=O)c2sc(SCC(=O)Nc3nccs3)nc2N)cc1	CHRM1 antagonist 24
COC(=O)c1cc2c(ccn2-c2ccc(F)cc2)n1CC(C)C	M5 PAM 19
O=C(O)c1ccccc1/C=N/NC(=S)NCc1ccccc1	M5 antag 32, M5 PAM 34
CCC(=O)N1CCc2cc(S(=O)(=O)N(CC)c3cccc(C)c3)ccc21	none
OC(c1cc(C(F)(F)F)nc2c(C(F)(F)F)cccc12)C1CCCCN1 (stereo not given)	none
CCc1ccccc1NC(=O)NC1CC2CCC(C1)N2Cc1cccs1 (stereo not given)	CHRM1 antagonist 45
c1ccc(Cc2noc(CN3CCC(CN4CCOCC4)CC3)n2)cc1	none
CCCCNc1c(-c2cccc(-c3ccc(OC)cc3)c2)nc2cc(C)ccn12	M5 antag 28, CHRM1 antagonist 62
C/C=C(/C)C(=O)O[C@@H]1[C@H](OC(=O)C=C(C)C)c2c(ccc3ccc(=O)oc23)OC1(C)C	none
O=C(CCN1CCCCCC1)c1ccccc1	none
CC(C[N+](C)(C)C)OC(=O)C1(c2ccccc2)CCCC1 (stereo not given)	M5 antag 42, CHRM1 antagonist 93
COc1ccccc1C(=O)NC(=O)COC(=O)c1cnccn1	none
CC(C)c1ccc(NC(=O)CSc2nc(=O)[nH]c3c2CCCC3)cc1	M5 ag 45
COc1ccc(C(=O)N/C(=C\c2cn(S(=O)(=O)N(C)C)c3ccccc23)C(=O)N2CCN(C)CC2)cc1OC	none
CC(C)Oc1cccc(-c2cc(C(=O)N3CCN(c4ncccn4)CC3)c3ccccc3n2)c1	CHRM1 antagonist 27
CCc1nc2c(OCC(=O)c3ccc(F)cc3)cccn2c1N(C)C(=O)c1ccc(OC)cc1	none
C/C(=N\NC(=S)NC(C)C)c1ccc(Cl)s1	CHRM1 antagonist 81
COc1ccc(NC(=O)C2CCN(S(=O)(=O)c3ccc4c(c3)NC(=O)C(C)S4)CC2)cc1 (stereo not given)	none
Cc1ccc(CS(=O)Cc2ccc(C(=O)NCc3ccccc3Cl)o2)cc1 (stereo not given)	CHRM1 antagonist 39
COC(=O)c1cc2c(ccn2-c2ccc(F)cc2)n1C(C)C	M5 PAM 34
CCc1nnc(SCc2ccc(C(=O)OC)o2)n1N	M5 PAM 19
COCC(C)NC(C(=O)Nc1ccc(Cl)c([N+](=O)[O-])c1)c1ccccc1 (stereo not given)	CHRM1 PAM 31
COc1ccc(NC(=O)c2cc(-c3cc(F)ccc3OC(C)C)n[nH]2)cc1OC	none
CN(C)Cc1ccccc1Sc1ccc(O)cc1O	CHRM1 agonist 18
Cc1c(OCc2ccccc2)c(=O)ccn1Cc1ccc(Cl)cc1	none
COC(=O)c1ccc(Cn2c(O)c(N=O)c3ccccc32)o1	none
N#Cc1ccc(OCC(O)CN2CCC(C(O)(c3ccccc3)c3ccccc3)CC2)cc1 (stereo not given)	CHRM1 antagonist 32
CSc1cccc(CN2CCC(CO)(Cc3cccc(C(F)(F)F)c3)CC2)c1	CHRM1 antagonist 31
COCCN(Cc1ccc(C)cc1)C(=O)[C@H]1O[C@@H](n2ccc(N)nc2=O)[C@H](O)[C@@H]1O	none
Cc1oc(-c2ccc(Cl)cc2)nc1CS(=O)CC(=O)NCCCN1CCN(Cc2ccccc2)CC1 (stereo not given)	M5 antag 31.0
COC(=O)[C@@]12C[C@@H](CC(=O)NCCC(C)C)C(=O)N(Cc3ccccc3)C1=CCC(C)(C)C2	none (no result: CHRM1 PAM, CHRM1 antagonist, CHRM1 agonist)
OC(CCCN1CCCCC1)(c1ccccc1)c1ccc(C(F)(F)F)cc1 (stereo not given)	CHRM1 antagonist 82
C#CCNC(=O)C[C@@H]1C[C@@]2(C(=O)OCC)CCC=C2N(CCC2=CCCCC2)C1=O	none (no result: CHRM1 PAM, CHRM1 antagonist, CHRM1 agonist)
c1ccc(C(CN2CCOCC2)c2ccccc2)cc1	M5 antag 99
O=C(NNc1ccc([N+](=O)[O-])cc1)c1ccccc1Cl	none
CC1Cc2nc(SCC(=O)NCc3ccccc3)n(Cc3ccccc3)c(=O)c2S1 (stereo not given)	CHRM1 antagonist 53
CC1Cc2[nH]c(=S)[nH]c(=O)c2C(C)O1 (stereo not given)	none (no result: CHRM1 PAM, CHRM1 antagonist, CHRM1 agonist)
NC(=O)[C@@H]1CCOc2c(I)cc([N+](=O)[O-])cc2C(=O)N[C@@H](CO)C(=O)NCC(=O)N1	M5 PAM 21
COC(=O)[C@]12CCCCC=C1N(Cc1ccccc1)C(=O)[C@H](CC(=O)NCCCCc1ccccc1)C2	none (no result: CHRM1 PAM, CHRM1 antagonist, CHRM1 agonist)
O=C(O)c1ccccc1CSc1nc2ccccc2[nH]1	none
CCOC(=O)C1CCCN(c2ncnc3c2cnn3-c2cccc(C)c2)C1 (stereo not given)	CHRM1 agonist 44
NC(=O)c1cccc(-c2ccnc3c2CC(C(=O)NCc2cccc(Cl)c2)O3)c1 (stereo not given)	none
Oc1[nH]c2ccccc2c1N=Nc1ccccn1	none
CCN(CC)C(CNC(=O)c1cc(=O)[nH]c2ccccc12)c1ccccc1Cl (stereo not given)	CHRM1 antagonist 55
O=[N+]([O-])c1ccc(NC(=S)NCCc2ccc(F)cc2)cc1	M5 antag 33, CHRM1 antagonist 33
CCOC(=O)N1CCN(CC(=O)N2c3ccccc3CCc3ccccc32)CC1	none
Cc1cc(C)n(-c2nc(Nc3ccccc3C(F)(F)F)nc(-n3nc(C)cc3C)n2)n1	M5 antag 30
COC(=O)c1cc2c(ccn2-c2ccc(F)cc2)n1Cc1ccc(OC(C)=O)cc1	none
c1ccc(-c2cn3ccccc3n2)cc1	none
COc1ccc(CCNC(=O)c2ccc(CN3CCC(Cc4ccccc4)CC3)cc2)cc1	none
